Laboratory results as given in ChEMBL document CHEMBL1125862, “(1S)-1-(aminomethyl)-2-(arylacetyl)-1,2,3,4-tetrahydroisoquinoline and heterocycle-condensed tetrahydropyridine derivatives: members of a novel class of very potent kappa opioid analgesics” (J Med Chem, 1991).

Assays:
[1] = system: Mus musculus; assay: In vivo antinociceptive activity in mouse tail flick test following p.o. administration.; assay type: functional
[2] = system: Mus musculus; assay: In vivo antinociceptive activity using mouse tail flick test, subcutaneous administration; assay type: functional
[3] = system: Mus musculus; assay: Phenyl-p-benzoquinone-induced abdominal constriction after subcutaneous administration in mouse (in vivo); assay type: functional, Abdomen
In short: (§1)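 Mice given test agent subcutaneously, with 10 animals per dose, then challenged with phenyl-p-benzoquinone. Abdominal constrictions counted over an 8-min observation period. Percentage inhibition calculated as 1 − (T/C) × 100, with T the treated-group mean and C the control-group mean count.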

[4] = biological target: Mu-type opioid receptor (Cavia porcellus, UniProt P97266); assay: Affinity for opioid receptor mu sites
[5] = biological target: Kappa-type opioid receptor (Cavia porcellus, UniProt P41144); assay: Displacement of [3H]-BRL 52537 from opioid receptor kappa site in guinea pig
[6] = system: Mus musculus; assay: Concentration required for 50% inhibition of abdominal constrictions by phenyl-p-benzoquinone-induced abdominal constriction given sc in mouse.; assay type: functional, Abdomen; in short: as §1
[7] = Mus musculus, Tail, po, read-out: ED50
[8] = Mus musculus, Tail, sc, read-out: ED50
[9] = Mus musculus, Abdomen, sc, read-out: ED50

Chain of Kappa-type opioid receptor (P41144 whole entry): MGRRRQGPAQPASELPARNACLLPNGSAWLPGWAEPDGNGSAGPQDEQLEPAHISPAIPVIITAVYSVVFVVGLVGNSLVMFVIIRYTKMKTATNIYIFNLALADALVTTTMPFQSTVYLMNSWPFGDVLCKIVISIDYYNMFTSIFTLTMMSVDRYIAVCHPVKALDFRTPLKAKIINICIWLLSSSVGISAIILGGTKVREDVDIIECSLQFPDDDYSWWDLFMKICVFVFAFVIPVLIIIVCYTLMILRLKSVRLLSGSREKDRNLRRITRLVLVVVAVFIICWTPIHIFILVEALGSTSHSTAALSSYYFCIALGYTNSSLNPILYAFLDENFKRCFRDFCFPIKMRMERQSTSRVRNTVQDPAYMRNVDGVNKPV
Chain of Mu-type opioid receptor (P97266 whole entry): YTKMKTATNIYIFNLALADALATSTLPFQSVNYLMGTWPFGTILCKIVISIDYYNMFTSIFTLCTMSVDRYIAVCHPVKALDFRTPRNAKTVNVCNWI

O=C(Cc1ccc(Cl)c(Cl)c1)N1CCc2ccccc2C1CN1CCCC1.O=C(O)C(O)C(O)C(=O)O (stereo not drawn)
ED50 [1]: 0.544 µM/kg
ED50 [2]: 0.02 µM/kg
ED50 [3]: 0.017 µM/kg

O=C(Cc1ccc(C(F)(F)F)cc1)N1CCc2sccc2C1CN1CCCCC1 (stereo not drawn)
ED50 [1, 7]: 4.65 µmol/kg
Ki [4]: 420 nM
ED50 [2, 8]: 0.125 µmol/kg
Ki [5]: 0.6 nM
ED50 [3, 9]: 0.024 µmol/kg

O=C(Cc1ccc(Cl)c(Cl)c1)N1CCc2c([nH]c3ccccc23)C1CN1CCCC1 (stereo not drawn)
Ki [4]: > 1000 nM
ED50 [2, 8]: > 20 µmol/kg
Ki [5]: > 100 nM

O=C(Cc1ccc(Cl)c(Cl)c1)N1CCc2[nH]c3ccccc3c2C1CN1CCCC1 (stereo not drawn)
Ki [4]: > 1000 nM
ED50 [2, 8]: > 20 µmol/kg
Ki [5]: 100 nM

O=C(Cc1ccc(C(F)(F)F)cc1)N1CCCC[C@H]1CN1CCCC1
ED50 [1, 7]: 3.29 µmol/kg
Ki [4]: 2340 nM
ED50 [2, 8]: 0.0373 µmol/kg
Ki [5]: 0.64 nM
ED50 [3, 9]: 0.099 µmol/kg

O=C(Cc1ccc(Cl)c(Cl)c1)N1CCc2ccccc2C1CN1CCCC1 (stereo not drawn)
ED50 [1, 7]: 0.626 µmol/kg
ED50 [2, 8]: 0.036 µmol/kg
ED50 [3, 9]: 0.025 µmol/kg

O=C(Cc1ccc(Cl)c(Cl)c1)N1CCCC[C@H]1CN1CCCC1
ED50 [1, 7]: 2.49 µmol/kg
ED50 [2, 8]: 0.135 µmol/kg
Ki [5]: 0.31 nM
ED50 [3, 9]: 0.056 µmol/kg

O=C(Cc1ccc(Cl)c(Cl)c1)N1CCc2ccccc2C1CN1CCCCCC1 (stereo not drawn)
ED50 [2, 8]: 0.267 µmol/kg
ED50 [3, 9]: 0.083 µmol/kg

O=C(Cc1ccc(Cl)c(Cl)c1)N1CCc2sccc2C1CN1CCCCC1 (stereo not drawn)
ED50 [1, 7]: 2.75 µmol/kg
Ki [4]: 445 nM
ED50 [2, 8]: 0.096 µmol/kg
Ki [5]: 0.47 nM
ED50 [3, 9]: 0.024 µmol/kg

O=C(Cc1ccc(Cl)c(Cl)c1)N1CCc2ccsc2C1CN1CCCC1 (stereo not drawn)
ED50 [1, 7]: 1.59 µmol/kg
Ki [4]: 47 nM
ED50 [2, 8]: 0.073 µmol/kg
Ki [5]: 0.46 nM

O=C(Cc1ccc(Cl)c(Cl)c1)N1Cc2ccccc2CC1CN1CCCC1 (stereo not drawn)
ED50 [2, 8]: 8.23 µmol/kg

O=C(Cc1ccc(Cl)c(Cl)c1)N1CCc2sccc2C1CN1CCCC1 (stereo not drawn)
ED50 [1, 7]: 0.945 µmol/kg
Ki [4]: 47.2 nM
ED50 [2, 8]: 0.018 µmol/kg
Ki [5]: 0.22 nM

O=C(Cc1ccc(Cl)c(Cl)c1)N1c2ccccc2CCC1CN1CCCC1 (stereo not drawn)
ED50 [2, 8]: > 20 µmol/kg

O=C(Cc1ccc(Cl)c(Cl)c1)N1CCc2ccccc2C1CN1CCC1 (stereo not drawn)
ED50 [2, 8]: 23.2 µmol/kg

CN(C)CC1c2ccccc2CCN1C(=O)Cc1ccc(Cl)c(Cl)c1.Cl (racemic)
ED50 [1, 7]: 2.88 µmol/kg
ED50 [6]: 0.127 µM/kg
ED50 [2, 8]: 0.099 µmol/kg

O=C(Cc1ccc([N+](=O)[O-])cc1)N1CCc2ccccc2C1CN1CCCC1 (racemic)
ED50 [1, 7]: 0.409 µmol/kg
ED50 [2, 8]: 0.038 µmol/kg

O=C(Cc1ccccc1[N+](=O)[O-])N1CCc2ccccc2C1CN1CCCC1 (racemic)
ED50 [2, 8]: > 21 µmol/kg

O=C(Cc1ccc(C(F)(F)F)cc1)N1CCc2ccccc2C1CN1CCCC1 (racemic)
ED50 [1, 7]: 0.467 µmol/kg
ED50 [6, 9]: 0.027 µmol/kg
ED50 [2, 8]: 0.074 µmol/kg

O=C(Cc1ccc(Cl)c(Cl)c1)N1CCc2ccccc2C1CN1CCCCCCC1 (racemic)
ED50 [2, 8]: > 22 µmol/kg

O=C(Cc1ccc(Br)cc1)N1CCc2ccccc2C1CN1CCCC1 (racemic)
ED50 [2, 8]: 0.07 µmol/kg

C=CCN(C)CC1c2ccccc2CCN1C(=O)Cc1ccc(Cl)c(Cl)c1 (racemic)
ED50 [1, 7]: 6.88 µmol/kg
ED50 [2, 8]: 0.521 µmol/kg

CCCN(CCC)CC1c2ccccc2CCN1C(=O)Cc1ccc(Cl)c(Cl)c1 (racemic)
ED50 [2, 8]: > 23 µmol/kg

CN(CC1CC1)CC1c2ccccc2CCN1C(=O)Cc1ccc(Cl)c(Cl)c1 (racemic)
ED50 [2, 8]: 3.39 µmol/kg

CCN(CC)CC1c2ccccc2CCN1C(=O)Cc1ccc(Cl)c(Cl)c1 (racemic)
ED50 [1, 7]: 3.37 µmol/kg
ED50 [2, 8]: 0.264 µmol/kg

O=C(Cc1ccc(Cl)c(Cl)c1)N1CCc2ccccc2C1CN1CCCCC1 (racemic)
ED50 [1, 7]: 5.16 µmol/kg
ED50 [2, 8]: 0.359 µmol/kg
ED50 [3, 9]: 0.101 µmol/kg

O=C(Cc1cccc([N+](=O)[O-])c1)N1CCc2ccccc2C1CN1CCCC1 (racemic)
ED50 [1, 7]: 5.26 µmol/kg
ED50 [2, 8]: 0.105 µmol/kg

CNCC1c2ccccc2CCN1C(=O)Cc1ccc(Cl)c(Cl)c1 (racemic)
ED50 [2, 8]: > 28 µmol/kg

CCO.CN(C)CC1c2ccccc2CCN1C(=O)Cc1ccc(Cl)c(Cl)c1.O=C(O)C(O)C(O)C(=O)O (single isomer, unassigned; (-))
ED50 [1]: 2.199 µM/kg
ED50 [6]: 0.042 µM/kg
Ki [4]: 293 nM
ED50 [2]: 0.075 µM/kg
Ki [5]: 0.51 nM

O=C(Cc1ccc(C(F)(F)F)cc1)N1CCc2ccccc2C1CN1CCCCC1 (single isomer, unassigned; (-))
ED50 [1, 7]: 3.84 µmol/kg
ED50 [6, 9]: 0.06 µmol/kg
Ki [4]: 231 nM
ED50 [2, 8]: 0.168 µmol/kg
Ki [5]: 0.62 nM

O=C(Cc1ccc(C(F)(F)F)cc1)N1CCc2ccccc2[C@H]1CN1CCCC1 (stereo in doubt; 30)
ED50 [1, 7]: 0.25 µmol/kg
ED50 [6, 9]: 0.015 µmol/kg
Ki [4]: 10.7 nM
ED50 [2]: 0.032 µM/kg
Ki [5]: 0.24 nM

CN1CC[C@]23c4c5ccc(O)c4O[C@H]2[C@@H](O)C=C[C@H]3[C@H]1C5 [MORPHINE]
ED50 [1, 7]: 32.6 µmol/kg
